Assay results collected from several papers.
Read-out: cell growth or viability

O=C(Nc1ccc(Oc2nnc(-c3ccc(Cl)cc3)c3ccccc23)cc1)c1cccc([N+](=O)[O-])c1 — viability (HepG2; MTT; 10 µM, 24 h): 6.17%
CC(=O)c1nn(-c2ccc(C)cc2)/c(=N/N=C(\C)c2ccc(NC(=O)c3ccccc3)cc2)s1 — viability (HepG2; MTT; 78 nM): 73.6%
CC(=NNC(=O)COc1ccc2c(C)c(Cc3ccccc3)c(=O)oc2c1C)c1ccc(Br)cc1 — viability (HepG2; MTT; 0.4 µg/mL): 58%
O=C(C=Cc1ccccc1)Nc1ccc(Oc2nnc(-c3ccc(Cl)cc3)c3ccccc23)cc1 — viability (HepG2; MTT; 0.625 µM, 24 h): 78.5%
CC(=O)c1nn(-c2ccccc2Cl)/c(=N/N=C(\C)c2ccc(NC(=O)c3ccccc3)cc2)s1 — viability (HepG2; MTT; 0.312 µM): 6.13%
CC(C)(C)c1cnc(CSc2cnc(NC(=O)C3CCN(CCCCCCCCSc4cccc5c4CN(C4CCC(=O)NC4=O)C5=O)CC3)s2)o1 (stereo not shown) — viability (HH; CCK-8; 0.25 µM): 0%
CC(=NNC(=O)c1ccc(N)cc1)c1ccc(Nc2nnc(-c3ccc(Cl)cc3)c3ccccc23)cc1 — viability (HepG2; MTT; 0.625 µM, 24 h): 91.5%
CC(C)(C)c1cnc(CSc2cnc(NC(=O)C3CCN(C(=O)CCCSc4cccc5c4C(=O)N(C4CCC(=O)NC4=O)C5=O)CC3)s2)o1 (stereo not shown) — viability (HH; CCK-8; 10 nM): 99.7%
CC(=NNC(=O)c1cccnc1)c1ccc(Nc2nnc(-c3ccc(Cl)cc3)c3ccccc23)cc1 — viability (HepG2; MTT; 5 µM, 24 h): 3.2%
CC(C)(C)c1cnc(CSc2cnc(NC(=O)C3CCN(C(=O)COCCOCCSc4cccc5c4C(=O)N(C4CCC(=O)NC4=O)C5=O)CC3)s2)o1 (stereo not shown) — viability (HH; CCK-8; 0.2 µM): 94.2%
CC(=O)Nc1ccc(/C(C)=N/N=c2\sc(C(C)=O)nn2-c2ccc(C)cc2)cc1 — viability (HepG2; MTT; 0.625 µM): 99.8%
CC(C)(C)c1cnc(CSc2cnc(NC(=O)C3CCN(CCCCCCCCSc4cccc5c4C(=O)N(C4CCC(=O)NC4=O)C5=O)CC3)s2)o1 (stereo not shown) — viability (HH; CCK-8; 1 nM): 99.5%
CCOC(=O)c1nn(-c2cccc(Cl)c2)/c(=N/N=C(\C)c2ccc(NC(=O)c3ccc(Cl)cc3)cc2)s1 — viability (HepG2; MTT; 0.312 µM): 3.13%
CC(C)(C)c1cnc(CSc2cnc(NC(=O)C3CCN(CCCCCSc4cccc5c4CN(C4CCC(=O)NC4=O)C5=O)CC3)s2)o1 (stereo not shown) — viability (HH; CCK-8; 50 nM): 97.6%
CC(=NNC(=O)c1ccccc1Cl)c1ccc(Nc2nnc(-c3ccc(Cl)cc3)c3ccccc23)cc1 — viability (HepG2; MTT; 0.625 µM, 24 h): 28.3%
CCOC(=O)c1nn(-c2cccc(Cl)c2)/c(=N/N=C(\C)c2ccc(NC(=O)c3ccccc3)cc2)s1 — viability (HepG2; MTT; 2.5 µM): 2.82%
